Assay outcomes (PubChem)
KCNK3 inh = human KCNK3 channel inhibitors, primary screen, CHO cells, FluxOR thallium flux, B-score | Potassium channel subfamily K member 3 (Homo sapiens), O14649 | FluxOR fluorescence; stronger effect = lower value | B-score at 10 µM | actives 0.84% (n = 340,000) | AID 602410, 2012;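 active means B-score under library mean minus 4 SD, starting fluorescence ratio at most library mean plus 5 SD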;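 further: more negative B-score means stronger inhibition of thallium flux through KCNK3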
KCNQ1 act = potentiators or activators of KCNQ1 channel, primary screen, cell-based, thallium flux, high-throughput; CHO-K1 KCNQ1, thallium flux FluxOR fluorescence; stronger effect = higher value; AID 2648, 2010; B-score at 10 µM; Potassium voltage-gated channel subfamily KQT member 1 (Homo sapiens), P51787; actives 0.35% (n = 310,000);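 active means fluorescence ratio B-score, a plate-corrected score, at least three library SD, with initial intensity B-score within 5 SD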
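Test system: CHO-K1 cells stably expressing KCNQ1 / Medium: assay buffer / Also added: depolarizing K+/Tl+ stimulus, K2SO4 and Tl2SO4 each 12.5 mM in 5x stock / Incubation: 90 min dye loading and 20 min compound exposure, both at room temperature / Signal: thallium influx via FluxOR fluorescence, kinetic imaging / Evaluation: B score of baseline-normalized fluorescence ratio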
KCNQ1 inh = inhibitors of human KCNQ1 channel, primary screen, cell-based, thallium flux, high-throughput; CHO-K1 KCNQ1, FluxOR thallium flux fluorescence; stronger effect = higher value; actives 1.3% (n = 310,000); Potassium voltage-gated channel subfamily KQT member 1 (Homo sapiens), P51787; B-score at 10 µM;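 active means compounds whose thallium flux B-score, printed positive for inhibition, exceeds three library SD while starting fluorescence stays within three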;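 further: channel opened by potassium depolarization with thallium stimulus after 20 min compound exposure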
KCNK9 block = KCNK9 potassium channel inhibitors, primary screen, HEK293 cells, thallium flux; Potassium channel subfamily K member 9 (Homo sapiens), Q9NPC2; FluxOR thallium flux fluorescence; stronger effect = lower value; B-score at 10 µM; actives 1.2% (n = 310,000);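 active means ratio B-score over 3 SD below the library mean, with starting fluorescence within 5 SD of its mean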;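 further: negative B-score means less thallium flux so channel inhibition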
KCC2 mod = KCC2 cotransporter modulators, thallium flux, primary screen, cell-based, HEK293 KCC2, FluoZin-2 fluorescence, MLSMR; AID 1456, 2008; Solute carrier family 12 member 5 (Homo sapiens), Q9H2X9; B-score of Tl+ flux slope (higher = more flux/activation; lower = inhibition) at 10 µM; KCC2 cells, thallium flux FluoZin-2 fluorescence; actives 2.2% (n = 190,000);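 active means thallium flux slope and its plate-corrected score both differing from the plate sample mean at a set confidence after two filtering rounds, in either direction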;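 further: slope of fluorescence scaled to starting intensity during 10 to 20 s after thallium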
Target sequence (Q9H2X9 whole entry, looked up): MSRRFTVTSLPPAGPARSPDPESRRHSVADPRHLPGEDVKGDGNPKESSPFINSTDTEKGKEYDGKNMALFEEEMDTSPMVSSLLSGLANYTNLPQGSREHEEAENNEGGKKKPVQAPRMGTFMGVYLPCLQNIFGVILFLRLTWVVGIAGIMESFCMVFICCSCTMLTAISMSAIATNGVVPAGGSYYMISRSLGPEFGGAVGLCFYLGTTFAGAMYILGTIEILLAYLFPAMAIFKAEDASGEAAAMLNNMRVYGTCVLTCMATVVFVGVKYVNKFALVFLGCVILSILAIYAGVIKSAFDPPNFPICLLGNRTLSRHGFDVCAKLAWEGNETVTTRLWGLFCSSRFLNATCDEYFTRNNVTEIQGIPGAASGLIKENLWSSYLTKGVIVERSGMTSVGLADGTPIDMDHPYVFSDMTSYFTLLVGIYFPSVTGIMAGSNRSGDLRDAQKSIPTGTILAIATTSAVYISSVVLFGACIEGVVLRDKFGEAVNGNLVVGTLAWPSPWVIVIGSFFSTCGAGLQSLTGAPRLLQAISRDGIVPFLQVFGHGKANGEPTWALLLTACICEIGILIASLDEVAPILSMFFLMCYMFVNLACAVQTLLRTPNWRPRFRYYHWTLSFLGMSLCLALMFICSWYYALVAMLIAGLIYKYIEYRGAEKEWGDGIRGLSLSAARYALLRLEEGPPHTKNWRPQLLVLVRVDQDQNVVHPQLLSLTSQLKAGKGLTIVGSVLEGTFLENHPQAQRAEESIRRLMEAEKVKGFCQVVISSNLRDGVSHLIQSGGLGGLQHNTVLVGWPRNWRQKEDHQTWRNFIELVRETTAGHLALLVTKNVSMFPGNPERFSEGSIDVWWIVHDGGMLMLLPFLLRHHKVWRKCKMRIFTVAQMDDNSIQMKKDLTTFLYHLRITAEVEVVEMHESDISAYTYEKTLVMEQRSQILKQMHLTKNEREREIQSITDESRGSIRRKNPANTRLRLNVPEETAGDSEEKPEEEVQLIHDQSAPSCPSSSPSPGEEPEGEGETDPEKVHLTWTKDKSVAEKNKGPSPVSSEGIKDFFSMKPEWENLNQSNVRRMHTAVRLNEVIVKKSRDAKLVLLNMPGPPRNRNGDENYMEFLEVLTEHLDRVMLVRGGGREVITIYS
hERG rescue = hERG rescue from dofetilide block, primary screen, cell-based, CHO-hERG, FluxOR thallium flux, dofetilide IC70. Voltage-gated inwardly rectifying potassium channel KCNH2 (Homo sapiens), Q12809. dofetilide IC70 present. activation (rescue from dofetilide block), less the hit threshold, % at 10 µM. actives 0.51% (n = 310,000). AID 1511, 2009;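 active means activation above the mean of controls blocked by dofetilide plus 5 SD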;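 further: thallium influx through hERG after potassium depolarization seen as dye fluorescence rise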
KCNK9 block conf = KCNK9 potassium channel inhibitors, confirmation, HEK293 cells, thallium flux, duplicate; shares compounds with KCNK9 block; inhibition, % at 10 µM; FluxOR thallium flux fluorescence; actives 43% (n = 4,900); AID 492992, 2010;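 active means thallium signal inhibited by more than 5 SD of the compound-free buffer control wells, on both duplicate plates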;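 further: 0% = assay buffer control wells without compound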
Kir21 sel = mouse Kir2.1 channel inhibition, confirmation, selectivity assay for KCNK9 modulator project, cell-based, HEK293, thallium flux; actives 4% (n = 4,900); shares compounds with KCNK9 block; inhibition, % at 10 µM; Kir2.1 cells, FluxOR thallium flux fluorescence;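 active means thallium signal drop more than 5 SD beyond the mean of the no-compound control wells, seen in both duplicate plates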;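 further: signal is fluorescence rise after thallium addition divided by baseline fluorescence; plate controls were assay buffer only for no effect and full block by chlorpromazine control for full effect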
HEK293 Tl ctr = thallium flux in non-induced HEK293 cells, confirmation, counter-screen for KCNK9 inhibitor project, cell-based, second counter screen, non-induced KCNK9-HEK293 | FluxOR thallium flux | inhibition, % at 10 µM | shares compounds with KCNK9 block | actives 40% (n = 4,900);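 active means thallium signal drop beyond 5 SD of the untreated control mean, on both duplicate plates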;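 further: plate controls were buffer only IC0 wells for no effect and SID17386958 at its maximal inhibitory level for full effect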
KCNK3 inh conf = retest of human KCNK3 channel inhibitors, confirmation, CHO cells, FluxOR thallium flux, triplicate; FluxOR fluorescence; 0% buffer, 100% carvedilol maximal block; shares compounds with KCNK3 inh; actives 99% (n = 2,400); ratio percent of control, % at 10 µM;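 active means ratio percent of control, averaged over triplicates, above buffer control mean plus 5 SD, cut at about 64% in these data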;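 further: ratio is the fluorescence rise from min to max over baseline after thallium stimulus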
KCNK3 uninduced = thallium flux inhibition in non-induced cells, primary screen, counter-screen for KCNK3 inhibitor project, cell-based, non-induced KCNK3 line, FluxOR thallium, triplicate | actives 40% (n = 2,400) | AID 651747, 2012 | non-induced KCNK3 parental cells; stronger effect = lower value | shares compounds with KCNK3 inh | thallium flux ratio (lower = more inhibition) at 10 µM;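 active means thallium flux ratio, averaged over three wells, more than 5 SD below the buffer control mean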;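 further: host cells are CHO cells without KCNK3 induction; ratio is peak minus trough fluorescence over baseline then normalized to buffer controls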
* marks the source's active call; other numbers are inactive results. The list is not random: actives were taken first. Their share in the collection is about 4.1%.

`Cc1cccc(N(C(=O)c2ccco2)C(C(=O)NC2CCCC2)c2ccco2)c1C` (stereo not drawn) gave KCNK3 inh inactive, KCNQ1 act inactive, KCNQ1 inh inactive, KCNK9 block inactive and hERG rescue -13.
`O=C(c1ccc(Cl)cc1)C1CCCN(C(=O)/C=C/c2ccccn2)C1` (stereo not drawn) gave KCNK3 inh inactive, KCNQ1 act inactive, KCNQ1 inh inactive, KCNK9 block inactive, KCC2 mod -1.9, hERG rescue -9, KCNK9 block conf inactive, Kir21 sel inactive and HEK293 Tl ctr inactive.
COc1ccc(OC)c(-c2csc(NC(=O)Cc3ccccc3OC)n2)c1 was read as KCNK3 inh -13*, KCNQ1 act inactive, KCNQ1 inh inactive, KCNK9 block -16*, hERG rescue -3, KCNK9 block conf inactive, Kir21 sel inactive, HEK293 Tl ctr 40%*, KCNK3 inh conf 89* and KCNK3 uninduced inactive.
O=C(CSc1ccc(S(=O)(=O)N2CCCC2)cn1)Nc1ccc([N+](=O)[O-])cc1C(F)(F)F was read as KCNK3 inh inactive.
For O=c1c2ccccc2nc(SCc2ccccc2)n1Cc1ccco1 the results were KCNK3 inh -11*, KCNQ1 act inactive, KCNQ1 inh inactive, KCNK9 block -12*, KCC2 mod -0.19, hERG rescue -12, KCNK9 block conf 62%*, Kir21 sel inactive, HEK293 Tl ctr 43%*, KCNK3 inh conf 104* and KCNK3 uninduced inactive.
`Cc1ccc(C(c2nnnn2C2CCCCC2)N(C)C2CCCCC2)cc1` (stereo not drawn) gave KCNK3 inh inactive, KCNQ1 act inactive, KCNQ1 inh inactive, KCNK9 block -9.4*, KCC2 mod 0.93, hERG rescue -5, KCNK9 block conf inactive, Kir21 sel inactive, HEK293 Tl ctr 43%*, KCNK3 inh conf 117* and KCNK3 uninduced 0.13*.
CCOc1ccccc1C(=O)Nc1cc2c(cc1N1CCCC1)n(CC)c(=O)n2CC was read as KCNK3 inh -8.8*, KCNQ1 act inactive, KCNQ1 inh inactive, KCNK9 block -14*, hERG rescue -29, KCNK9 block conf 51%*, Kir21 sel inactive, HEK293 Tl ctr 22%*, KCNK3 inh conf 101* and KCNK3 uninduced inactive.
